The nature of data set [1]: Cytotoxicity against mouse RAW264.7 cells assessed as induction of cell killing incubated for 24 hrs by alamar blue dye based fluorescence analysis. To be noted: read-out: ED50. The essentials: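 Mouse macrophages seeded at 2.5×10^5 mL⁻¹ in DMEM/10% HIFBS, 24 h at 37 °C, 5% CO₂. Then washed and held 24 h in DMEM/2% HIFBS. Compounds 100 μM to 0.41 μM in 2% HIFBS medium for 24 h. alamarBlue 4 h, then fluorescence at 560/600 nm. Cycloheximide (50 μM) positive, DMSO negative control. EC₅₀ derived.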
Background: Resazurin is reduced to fluorescent resorufin, in cell work by metabolically active cells.

The test system of data set [2] is Leishmania mexicana. The experiment in a line: Antileishmanial activity against axenic amastigote stage of Leishmania mexicana (MNYC/BZ/62/M379) assessed as inhibition of parasite proliferation at 50 uM incubated for 24 hrs by alamar blue dye based fluorescence analysis. The format is functional. The method, boiled down: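 Primary single-point screen at 50 μM, in duplicate. Axenic L. mexicana amastigotes at 4x10⁵ mL⁻¹ incubated with compound 24 h at 33 °C in sealed plates, then alamarBlue for a further 24 h at the same temperature. Viability read by fluorescence at 560/600 nm against amphotericin B (50 μM) and DMSO controls.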

Data set [3] can be described thus: Selectivity index, ratio of ED50 for mouse RAW264.7 cells to ED50 for antileishmanial activity against axenic amastigote stage of Leishmania mexicana (MNYC/BZ/62/M379). It counts as toxicity. To be noted: read-out: Ratio ED50. The essentials:
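Selectivity index calculated as EC₅₀ in RAW macrophages (24 h alamarBlue cytotoxicity assay) divided by EC₅₀ against axenic L. mexicana amastigotes.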

For data set [4], the system named is Leishmania mexicana. The experiment in a line: Antileishmanial activity against axenic amastigote stage of Leishmania mexicana (MNYC/BZ/62/M379) assessed as induction of parasite killing incubated for 24 hrs by alamar blue dye based fluorescence analysis. It counts as functional. The conditions noted are these: read-out: ED50 (the source's name). The essentials:
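L. mexicana axenic amastigotes (from promastigotes by pH/temperature shift; Schneider's with 20% HIFBS) at 4x10⁵ mL⁻¹, exposed to three-fold dilutions from 50 μM to 0.21 μM for 24 h at 33 °C in sealed plates. alamarBlue then added for another 24 h, fluorescence read at 560/600 nm. Amphotericin B (50 μM) positive, DMSO negative control. Duplicates on four occasions, EC₅₀ fitted.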

The test system of data set [5] is Leishmania mexicana. Kind of data set: Antileishmanial activity against axenic amastigote stage of Leishmania mexicana (MNYC/BZ/62/M379) infected in mouse RAW264.7 cells assessed as induction of parasite killing incubated for 24 hrs by alamar blue dye based fluorescence analysis. The format is functional. The essentials: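 RAW264.7 cells seeded at 2.5x10⁵ mL⁻¹ in DMEM with 10% HIFBS for 24 h at 37 °C, 5% CO₂, then infected with axenic amastigotes at 25x10⁵ mL⁻¹ in DMEM with 2% HIFBS for 24 h. Washed 5x, compound added for 24 h. Cells lysed with 0.05% SDS, then grown in Schneider's (pH7, 15% HIFBS) 48 h at 26 °C. alamarBlue 4 h, fluorescence 560/600 nm. Triplicate, three occasions.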

Structures are written as SMILES.

In general, inhibition refers to the drop in the measured response relative to a control, in per cent. For `CC1(C)CC[C@]2(C(=O)O)CC[C@]3(C)C(=CC[C@@H]4[C@@]5(C)CC[C@H](O)[C@@](C)(C=O)[C@@H]5CC[C@]43C)[C@@H]2C1`, the CC50 at 24 h in data set [1] was found to be 36.6 µM. For the same compound, the inhibition at 50 µM in the data set on Leishmania mexicana [2] is at least 95%. In data set [3], the selectivity ratio stood at 3.8. The EC50 with Leishmania mexicana [4] stood at 9.6 µM.
Taken in the same sequence, the figures for `C[C@H](O)[C@H]1OC(C[C@@H]2OC[C@@]3(C)[C@@H]4CC[C@]5(C)[C@H](CC=C6[C@@H]7CC(C)(C)CC[C@]7(C(=O)O)CC[C@]65C)[C@@]4(C)CC[C@@H]3O2)[C@@H](O)[C@@H]1O` (some centres undefined) were 30.2 µM, at least 95%, 2.9 and 10.3 µM.
For `CC1(C)CC[C@]2(C(=O)O)CC[C@]3(C)C(=CC[C@@H]4[C@@]5(C)CC[C@@H]6O[C@H]([C@H](O)[C@@H](O)[C@H](O)[C@H](O)CO)OC[C@@]6(C)[C@@H]5CC[C@]43C)[C@@H]2C1` the same measures were 29.6 µM, at least 95%, 6.7 and 4.5 µM.
For `CO[C@H]1O[C@H]([C@@H]2OC[C@@]3(C)[C@@H]4CC[C@]5(C)[C@H](CC=C6[C@@H]7CC(C)(C)CC[C@]7(C(=O)O)CC[C@]65C)[C@@]4(C)CC[C@@H]3O2)[C@@H](O)[C@H](O)[C@H]1O`, the CC50 at 24 h in data set [1] was found to be 29.7 µM. Also, the inhibition at 50 µM in the data set with Leishmania mexicana [2] is at least 95%. Also, the selectivity ratio in data set [3] was 5. For the same compound, the EC50 in the data set with Leishmania mexicana [4] turned out to be 6 µM.
Turning to `CC1(C)CC[C@]2(C(=O)O)CC[C@]3(C)C(=CC[C@@H]4[C@@]5(C)CC[C@H](OC(=O)CCC(=O)O)[C@@](C)(COC(=O)CCC(=O)O)[C@@H]5CC[C@]43C)[C@@H]2C1`, in data set [1], the CC50 at 24 h was above 100 µM. For the same compound, the inhibition at 50 µM in the data set with Leishmania mexicana [2] was at least 95%. Besides, the ED50 in the data set on Leishmania mexicana [5] was above 50 µM. In addition, the selectivity ratio in data set [3] was above 44. In addition, the EC50 in the data set on Leishmania mexicana [4] came to 2.3 µM.
Take `COC(=O)[C@]12CCC(C)(C)C[C@H]1C1=CC[C@@H]3[C@@]4(C)CC[C@@H]5O[C@H](c6ccccc6C(=O)O)OC[C@@]5(C)[C@@H]4CC[C@@]3(C)[C@]1(C)CC2`: the CC50 at 24 h in data set [1] worked out at 4.8 µM. Also, the inhibition at 50 µM with Leishmania mexicana [2] is at least 95%. Also, the selectivity ratio in data set [3] was determined as 0.5. The EC50 with Leishmania mexicana [4] worked out at 10 µM.
For `CC1(C)CC[C@]2(NC(=O)N3CCC[C@H]3C(=O)O)CC[C@]3(C)C(=CC[C@@H]4[C@@]5(C)CC[C@@H]6OC(C)(C)OC[C@@]6(C)[C@@H]5CC[C@]43C)[C@@H]2C1` the same measures were 5.4 µM, at least 95%, 6 and 0.9 µM.
For `CC1(C)CC[C@]2(C(=O)O)CC[C@]3(C)C(=CC[C@@H]4[C@@]5(C)CC[C@@H]6O[C@H]([C@H](O)[C@@H](O)[C@H](O)CO)OC[C@@]6(C)[C@@H]5CC[C@]43C)[C@@H]2C1` the same measures were 29.2 µM, at least 95%, 3 and 9.7 µM.
Regarding `COC(=O)[C@]12CCC(C)(C)C[C@H]1C1=CC[C@@H]3[C@@]4(C)CC[C@@H]5O[C@H]([C@H](O)[C@@H](O)[C@H](O)[C@H](O)CO)OC[C@@]5(C)[C@@H]4CC[C@@]3(C)[C@]1(C)CC2`, the CC50 at 24 h in data set [1] was 10.2 µM. Further, the inhibition at 50 µM with Leishmania mexicana [2] was at least 95%. In data set [3], the selectivity ratio was 1.1. Moreover, in the data set on Leishmania mexicana [4], the EC50 came to 9.5 µM.
Taken in the same sequence, the figures for `CC(=O)OC[C@@]1(C)[C@@H]2CC[C@]3(C)[C@H](CC=C4[C@@H]5CC(C)(C)CC[C@]5(NC(=O)N5CCCC5)CC[C@]43C)[C@@]2(C)CC[C@@H]1O` were 10.9 µM, at least 95%, 1 and 10.4 µM.
Take `CC1(C)CC[C@]2(C(=O)O)CC[C@]3(C)C(=CC[C@@H]4[C@@]5(C)CC[C@@H]6O[C@H](C[C@H]7O[C@H](CO)[C@@H](O)[C@H](O)[C@H]7O)OC[C@@]6(C)[C@@H]5CC[C@]43C)[C@@H]2C1`: in data set [1], the CC50 at 24 h was found to be 36.7 µM. Besides, the inhibition at 50 µM with Leishmania mexicana [2] is at least 95%. Also, the selectivity ratio in data set [3] was 4.9. Also, the EC50 in the data set on Leishmania mexicana [4] amounted to 7.5 µM.
Taken in the same sequence, the figures for `CC(=O)OC[C@H](OC(C)=O)[C@H](OC(C)=O)[C@@H](OC(C)=O)[C@@H]1OC[C@@]2(C)[C@@H]3CC[C@]4(C)[C@H](CC=C5[C@@H]6CC(C)(C)CC[C@]6(C(=O)O)CC[C@]54C)[C@@]3(C)CC[C@@H]2O1` were 11.1 µM, at least 95%, 1.5 and 7.2 µM.
